Results from ChEMBL document CHEMBL1144353 (J Med Chem, 2005).

How the values were obtained:
[1] = Inhibition of [3H]leucine uptake into CHO cells; assay type: functional, cell-based, Cricetulus griseus
Summary of the method: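 CHO-K1 monolayers (90-100% confluent) were washed twice for 20 min at 37 °C in Na+-free choline buffer. Cells were then exposed for 2 min at room temperature to 2 µCi/mL L-[3H]leucine with test compound, 10 mM to 300 nM in half-log steps, in duplicate. Controls were no drug and 10 mM L-leucine. Uptake was stopped with cold buffer washes and counted by scintillation. IC50 from nonlinear least-squares regression.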

[2] = Equilibrium dissociation constant for Voltage-gated calcium channel alpha2-delta subunit as inhibition of [3H]gabapentin binding to pig brain membranes; set-up: species or system Sus scrofa, Membrane
Summary of the method: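 Pig cortical membranes (10-20 µg protein/well) with wheat germ agglutinin SPA beads and 30 nM [3H]gabapentin in 10 mM HEPES/10 mM MgSO4, pH 7.4, incubated overnight (15-24 h) at room temperature, then scintillation counted. Mean ± SEM, N = 4.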

Rattus norvegicus [3] = assay: Plasma levels 2 hours after peroral dosing of 30 mg/kg in rats was determined; assay type: functional, organism-based; set-up: dose 30 mg/kg
Summary of the method: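 Sprague-Dawley rats were given a single 30 mg/kg oral dose. Plasma was sampled 2 h after dosing, with brain levels taken at the same time point, and drug concentration is reported in ng/mL.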

[4] = system: System L amino acid transporter (Cricetulus griseus); assay: Inhibition of [3H]leucine uptake by L-amino acid transporter system in Chinese hamster ovary cells
Rattus norvegicus [5] = assay: Brain levels 2 hours after peroral dosing of 30 mg/kg in rats was determined; assay type: functional; conditions: route oral
Summary of the method: (§1)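 Sprague-Dawley rats were dosed orally at 30 mg/kg and sampled at 2 h. Brain and plasma levels were measured in ng/mL, and B/P is the brain-to-plasma ratio.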

Rattus norvegicus [6] = assay: Ratio of brain level and plasma level 2 hours after peroral dosing of 30 mg/kg in rats was determined; assay type: functional, organism-based; set-up: dose 30 mg/kg; summary of the method: as §1

| Structure (SMILES) | IC50 ([1]; Cricetulus griseus, CHO, 2 min) [µM] | Ki [2] [µM] | IC50 ([1]; cho) [µM] | further results |
| --- | --- | --- | --- | --- |
| NCC1(C(=O)O)CC1 | > 8300 | > 10 | – | – |
| NCC1(C(=O)O)CC12CCC2 (stereo unspecified) | > 2490 | 0.2 | – | – |
| CC(C)C1CC1(CN)C(=O)O (stereo unspecified) | > 8300 | 0.34 | – | – |
| CCC(CC)C1CC1(CN)C(=O)O (stereo in doubt) | – | 0.63 | > 2490 | – |
| CC(C)C[C@H](CN)CC(=O)O [PREGABALIN] | – | – | – | Plasma level (Rattus norvegicus [3]): 19400 ng/mL; IC50 [4]: 158 µM |
| NCC1(C(=O)O)CC12CCCCC2 (stereo unspecified) | > 2490 | 0.013 | – | Plasma level (Rattus norvegicus [3]): 7070 ng/mL; IC50 [4]: > 2490 µM; Brain level (Rattus norvegicus [5]): 385 ng/mL; B/P (Rattus norvegicus [6]): 0.054 |
| CC(C)CC1CC1(CN)C(=O)O (stereo in doubt; 36) | – | 0.33 | > 2490 | – |
| NCC1(C(=O)O)CC12CCCC2 (stereo unspecified) | > 8300 | 0.023 | – | – |
| CCCC1(CCC)CC1(CN)C(=O)O (stereo unspecified) | > 2490 | 0.2 | – | – |
| CCC(CC)C1CC1(CN)C(=O)O (stereo in doubt; 12) | – | 0.56 | > 8300 | – |
| CC(C)CC1CC1(CN)C(=O)O (stereo in doubt) | – | 0.037 | > 8300 | – |
